# Source: PubChem BioAssay
# DSG3 Ab inh – blocks pemphigus antibody binding to human desmoglein-3; P32926; DSG3-coupled beads, scFv-anti-DSG3-GFP binding, flow cytometry; hits give low values; binding (percent of control), % at 10 µM; 310,000 compounds, 0.48% hits;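 active means binding more than 3 SD below its plate's average and above zero; inconclusive means below that plate limit but binding exactly zero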;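 further: hits lower antibody fragment binding to DSG3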
# SENP1 inh – SENP1 (human) catalytic domain inhibition; recombinant SENP1 catalytic domain, CyPet-SUMO1-YPet FRET cleavage; inhibition, % at 10 µM; 360,000 compounds, 0.21% hits; AID 624204;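 active means inhibition at least 30% at 10 µM, raw YFP signal under a set limit, fluorescence ratio 0.5 to 1.5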;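 further: 0% = enzyme with DMSO and 100% = no enzyme wells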
#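 Material: hSENP1 catalytic domain, recombinant; medium: Tris pH 8 with BME, BSA, NP40 and catalase; compound: single concentration of 10 µM compound, 0.5% DMSO final; technique: FRET read of cyan and yellow fluorescence; timing: 50 min enzyme reaction, room temperature, light-protected; reagent: SFCypet-SUMO1-SFYpet substrate at 25 nM; control set: no-enzyme low, enzyme-DMSO high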
# Myeloid diff MLP – compounds promoting myeloid differentiation; ER-HoxA9 myeloid progenitors, lysozyme-GFP differentiation, flow cytometry; calls only at 10 µM; 360,000 compounds, 1% hits; AID 624256;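 active means normalized GFP-positive differentiation at or above the plate's own cutoff, the solvent-only control mean plus 3 SD; inconclusive means no clear call, values can overlap the other calls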;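 further: cells exposed to compound for four days before flow analysis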
# Cardio protect – modulators protecting cardiomyocytes from myocardial damage | 360,000 compounds, 0.63% hits | protection from H2O2 cell death, % at 20 µM | H9c2 cardiomyocytes, H2O2 injury protection, ATPLite, 2 h | AID 588492;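 active means compounds giving at least 50% protection of heart cells from peroxide-induced death in the single-dose screen, raw or plate-pattern-corrected value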;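 further: 0% = DMSO wells with peroxide and 100% = DMSO wells without peroxide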
# Granule exo inh – lytic granule exocytosis inhibition. 360,000 compounds, 0.66% hits. TALL-104 LAMP-1 surface exposure, flow cytometry; cells stimulated with thapsigargin and PMA. inhibition, % at 10 µM;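 active means inhibition above about 55%, limit read from the data; inconclusive means no clear call, values can overlap the other calls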
# HNF4A DNA FP – change in binding of human HNF4 alpha to DNA | P41235 | HNF4a-FITC DNA binding, fluorescence polarization, 1 h | activity change, % at 10 µM | 360,000 compounds, 0.3% hits; in the data active means activity change above about 30%, passing the limit was not always enough
# Target sequence (P41235 whole entry, looked up): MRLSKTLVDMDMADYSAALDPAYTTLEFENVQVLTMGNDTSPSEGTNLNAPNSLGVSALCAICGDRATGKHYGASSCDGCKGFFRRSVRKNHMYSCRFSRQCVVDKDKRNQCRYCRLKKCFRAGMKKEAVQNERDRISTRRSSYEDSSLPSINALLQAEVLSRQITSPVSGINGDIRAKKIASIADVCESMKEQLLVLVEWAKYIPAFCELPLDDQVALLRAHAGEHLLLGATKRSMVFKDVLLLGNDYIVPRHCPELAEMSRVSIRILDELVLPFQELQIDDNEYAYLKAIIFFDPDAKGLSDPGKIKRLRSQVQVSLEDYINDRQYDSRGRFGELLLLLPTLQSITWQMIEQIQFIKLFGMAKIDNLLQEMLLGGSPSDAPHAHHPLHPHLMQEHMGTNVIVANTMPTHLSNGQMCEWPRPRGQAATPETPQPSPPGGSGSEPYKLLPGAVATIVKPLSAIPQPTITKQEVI
# * = called active by the depositor; i = inactive; u = inconclusive; x = not tested or not shown; + = active, no number. This is a sample that favours compounds with a hit; in the whole collection about 3% have one here.
SMILES,DSG3 Ab inh,SENP1 inh,Myeloid diff MLP,Cardio protect,Granule exo inh,HNF4A DNA FP
c1ccc(Nc2ncnc3[nH]ncc23)cc1,103.8,1.0,i,2.0,0.5,5.7
NC(=O)c1ccc(NC(=O)COc2cccc3c2CCNC3=O)cc1,102.3,2.2,i,78.7*,0.5,-2.9
COc1ccc(CC(=O)Nc2cccc(C(=O)NN3C(=O)c4ccccc4C3=O)c2C)cc1,14.4*,3.3,i,13.9,-1.5,-0.5
COc1cc(Cl)cc(/C=C/c2ccc3cccc(O)c3n2)c1OC,97.4,-0.6,i,57.3*,-2.5,1.3
c1ccc(-n2cnnc2SCc2nc3ccccc3s2)cc1,94.8,-25.3,+,-3.2,0.3,17.9
CC(=O)Nc1nonc1NC(=O)CSc1nc2ccccc2o1,108.0,1.9,+,4.4,-1.0,7.3
O=C(Nc1ccc(Oc2ccccc2)cc1)c1ccc(Cn2c(=O)[nH]c3ccsc3c2=O)cc1,51.1*,0.4,i,1.3,4.8,7.3
CCOC(=O)c1sc(Nc2nc3ccc(OC)cc3s2)cc1C,106.0,-67.2,i,-11.8,3.6,-0.1
O=[N+]([O-])c1ccc(N2CCN(C(=S)NCc3ccc(Cl)cc3)CC2)cc1,96.3,-18.1,i,-11.1,67.7*,2.9
Cc1cccc(NC(=O)c2oc3ccc(S(=O)(=O)N4CCOCC4)cc3c2C)c1C,96.7,4.5,i,76.2*,10.6,-0.9
COc1cc(C=C2CCCC(=Cc3ccc(OCC4CO4)c(OC)c3)C2=O)ccc1OCC1CO1 (centres undefined),106.4,-34.0,u,81.1*,-0.7,5.6
O=C(Cc1n[nH]c(=O)c2ccccc12)OCC(=O)c1ccc2c(c1)OCCO2,108.5,0.6,u,66.3*,5.2,2.0
c1ccc(-c2csc3ncnc(NCc4ccccn4)c23)cc1,x,-1.6,i,-10.1,23.1,5.3
O=C(N/N=C/c1cn(-c2ccccc2)nc1-c1cccs1)c1ccccc1F,88.6,-1.0,i,75.7*,-0.1,-4.2
CC(=O)N1CCN(c2nc3ccc(Br)cc3s2)CC1,105.3,0.9,i,-13.6,7.6,-0.7
Fc1cccc(Cl)c1CSc1ccc(-c2cccnc2)nn1,103.8,-1.1,i,-0.1,0.0,1.9
COc1ccc(C(=O)Oc2ccc(C(=S)N3CCOCC3)cc2)cc1,92.2,1.9,i,2.6,-40.2,-3.1
O=C1c2ccccc2C(=O)N1n1cccc1,104.1,-0.1,i,1.5,-4.3,-1.9
N#CCCN(C(=O)COC(=O)CCc1nc2ccccc2c(=O)[nH]1)c1ccccc1F,99.2,0.4,i,57.7*,-2.1,6.2
Cc1cccc(NC(=S)NNc2cccc(Cl)c2)c1,110.9,1.0,i,-6.2,35.1,-2.7
CCn1c(CNC(=O)COc2ccc(C(C)C)cc2)nnc1SCC(=O)Nc1cc(F)ccc1C,87.5,0.9,i,-9.3,4.4,-1.6
O=[N+]([O-])/C=C1\C=CC=CN1Cc1ccc(Cl)cc1,101.9,0.5,i,-0.2,36.8,2.0
CC(OC(=O)Cn1[nH]c(=O)c2ccccc2c1=O)C(=O)NC1(C#N)CCCCC1 (centres undefined),108.1,3.5,i,70.0*,4.7,1.8
Cc1ccccc1NC(=O)Cc1nnc(SCC(=O)NC2CCCC2)n1C,88.1*,-1.3,i,6.1,-2.2,2.8
O=C(NCCc1cccnc1)C1CCC(=O)N(CCc2cccc(F)c2)C1 (centres undefined),101.8,0.5,x,0.8,-1.7,-2.4
SMILES,DSG3 Ab inh,SENP1 inh,Myeloid diff MLP,Cardio protect,Granule exo inh,HNF4A DNA FP
CCN1C(c2ccc(F)cc2)=CS/C1=C(/C#N)c1nnc2n1-c1ccccc1SC2,101.5,3.1,i,-0.6,1.0,-2.4
Oc1ccc(Nc2nc(-c3ccccc3)nc3ccccc23)cc1,118.7,-1.6,i,9.0,3.4,0.8
CCOC(=O)N1CCN(S(=O)(=O)c2ccc(C(=O)NNc3nc4cc(C)cc(C)c4s3)cc2)CC1,94.5,39.3,i,55.9*,-1.6,-1.8
CCn1c(SCC(=O)n2c(C)c(C)c3ccccc32)nnc1-c1ccco1,78.9*,1.6,i,-1.9,2.0,2.7
O=C(NCC1CCCO1)c1ccc2c(c1)C(=O)N(c1cccc([N+](=O)[O-])c1)C2=O (centres undefined),41.1*,0.0,u,-1.2,-3.8,1.7
CC1CC2(CCCCC2)Nc2ccc3ccccc3c21 (centres undefined),99.7,-69.5,+,-7.2,-5.8,0.7
COc1ccc(-c2cc(NC=O)c3ncc(-c4cccc(C(C)=O)c4)n3c2)cc1,x,-11.2,i,64.8*,0.8,9.6
CCN(CC)c1ccc(C=C2C(=O)OC3(CCCCC3)OC2=O)cc1,179.9,-5.0,i,3.1,2.7,9.7
CCCN(Cc1ccccc1)C(=S)Nc1ccc(SC(F)F)cc1,121.2,1.2,i,-9.6,90.1*,1.5
Cc1cccc(NC(=O)C2c3ccccc3Oc3ccccc32)n1,107.3,1.2,i,2.8,-3.8,0.9
CCOc1ccc(N(CC(=O)NCCc2ccccc2)C(=O)CCC(=O)Nc2cc(C)ccn2)cc1,x,2.6,+,-5.8,20.5,1.4
COc1ccc(N(C(=O)c2ccncc2)S(=O)(=O)c2cccs2)cc1,87.5,3.3,i,30.0,-2.6,4.1
O=C(c1ccc2ncsc2c1)N1CCN(c2cccc(C(F)(F)F)c2)CC1,100.1,-3.5,+,-4.6,-1.6,3.1
NC(Cc1ccc(C(F)(F)F)cc1)c1csc(NC(=O)Nc2ccccc2Oc2ccccc2)n1 (centres undefined),x,-1.2,+,-23.5,19.1,-5.0
O=C(CN1CC(c2ccccc2)CC1=O)N/N=C/c1cc(Br)ccc1O (centres undefined),126.4,-91.3,i,57.0*,-5.3,3.9
COc1cc(/C=N/N(c2ccccc2)c2ccccc2)ccc1O,123.2,-1.1,i,-22.6,10.9,-2.0
CCOc1cc(/C=N/NC(=O)c2cccnc2)ccc1OCC(N)=O,107.3,2.7,i,2.0,-0.7,3.3
NC(=O)c1nsc(C(=O)N(Cc2ccccc2Cl)C(C(=O)NCC2CCCO2)c2ccc(O)cc2)c1N (centres undefined),105.4,-16.5,i,10.8,-8.1,-2.2
CCCn1c(SCC(=O)N(C2CCCCC2)C2CCS(=O)(=O)C2)n[nH]c1=O (centres undefined),100.6,1.5,i,1.7,5.2,8.4
O=C(COC(=O)c1cc2ccccc2oc1=O)Nc1cccc(S(=O)(=O)N2CCCCCC2)c1,99.8,0.0,i,4.8,3.3,-0.7
